Converted amounts (≈) assume the structure as drawn. Counter-ions that a name gives are not always drawn. The source made the active and inactive calls. No cut-off for these calls is given here.
Columns and labels:
[1] = target: T1, Inosine-5'-monophosphate dehydrogenase 2 (Homo sapiens, UniProt P12268); test: Inhibition of human IMPDH2 using IMP at 10 uM as substrate in presence of NAD+ after 30 mins relative to control
How it was run: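 Purchased purified hIMPDH2, 0.15 mU/well, in 100 mM Tris-HCl pH 8.6, 100 mM KCl, 5 mM DTT and 4% v/v DMSO. Started with 0.2 mM IMP plus 0.2 mM NAD+ and run 30 min at 37 °C. NADH read at 340 nm. Screen at 10 µM gave % inhibition.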

[2] = target: T1, Inosine-5'-monophosphate dehydrogenase 2; test: Inhibition of human IMPDH2 using IMP as substrate in presence of NAD+ after 30 mins
How it was run: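 Purchased purified hIMPDH2, 0.15 mU/well, in 100 mM Tris-HCl pH 8.6, 100 mM KCl, 5 mM DTT and 4% v/v DMSO. Started with 0.2 mM IMP plus 0.2 mM NAD+ and run 30 min at 37 °C. NADH read at 340 nm.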

[3] = tested on: MDA-MB-231; test: Cytotoxicity against human MDA-MB-231 cells assessed as reduction in cell viability after 48 hrs by MTT assay; assay type: functional, cell-based; settings: MDA-MB-231, 48 h
How it was run: (§1)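 Cells grown in DMEM with 10% FBS and penicillin-streptomycin at 37 °C, 5% CO2. Seeded at 10,000 (MDA-MB-231), 8,000 (DU145) or 5,000 (U87 MG) cells/well. Treated 24 hr later with 0.01–100 µM, each dilution in triplicate, DMSO vehicle. After 48 hr, MTT (5 mg/mL) for 4 hr, formazan dissolved in DMSO. Absorbance read at 540 nm with 630 nm background. IC50 taken from mean of triplicate readings.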

[4] = tested on: DU-145; test: Cytotoxicity against human DU145 cells assessed as reduction in cell viability after 48 hrs by MTT assay; assay type: functional, cell-based; settings: DU-145, 48 h; how it was run: as §1
[5] = tested on: U-87 MG; test: Cytotoxicity against human U87MG cells assessed as reduction in cell viability after 48 hrs by MTT assay; assay type: functional, cell-based, U-87MG ATCC; how it was run: as §1
[6] = Cytotoxicity against mouse NIH/3T3 cells assessed as cell viability at 10 uM after 48 hrs by MTT assay relative to control; assay type: cell-based, NIH3T3; settings: read-out: Activity
How it was run: (§2)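 NIH-3T3 mouse embryonic fibroblasts grown in DMEM with 10% FBS and penicillin-streptomycin at 37 °C, 5% CO2. Seeded at 10,000 cells/well and dosed after 24 hr, DMSO vehicle, triplicate wells. After 48 hr exposure, MTT (5 mg/mL) added for 4 hr and formazan dissolved in DMSO. Absorbance read at 540/630 nm. Viability expressed as % of control, mean ± SD.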

[7] = Cytotoxicity against mouse NIH/3T3 cells assessed as cell viability at 100 uM after 48 hrs by MTT assay relative to control; assay type: cell-based, NIH3T3; settings: read-out: Activity; how it was run: as §2
[8] = tested on: MDA-MB-231; test: Potency index, ratio of mycophenolic acid IC50 to compound IC50 for cytotoxicity against human MDA-MB-231 cells; assay type: functional
[9] = tested on: DU-145; test: Potency index, ratio of mycophenolic acid IC50 to compound IC50 for cytotoxicity against human DU145 cells; assay type: functional
[10] = Solubility in pH 7.4 sodium phosphate buffer after 2 hrs by HPLC analysis; assay type: physicochemical; settings: read-out: -log(solubility) (converted)
How it was run: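 DMSO stock diluted 1:100 into 50 mM sodium phosphate, pH 7.4, and shaken 2 hr at 37 °C, 200 rpm. Centrifuged 20 min at 4000 rpm; supernatant diluted 1:1 with acetonitrile and filtered. Quantified by C18 HPLC (acetonitrile:water 80:20, isocratic) against a calibration curve of 0.78–100 µM made in 1:1 buffer/acetonitrile.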

[11] = Octanol-buffer partition coefficient, log D of the compound at pH 7.4 after 2 hrs by HPLC analysis; assay type: physicochemical
How it was run: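 DMSO stock added to pre-saturated 1:1 1-octanol/pH 7.4 buffer and shaken 2 hr at 37 °C, 200 rpm. Phases separated and each quantified by HPLC on a C18 column with isocratic acetonitrile:water 80:20 at 1 mL/min. logD7.4 taken from the octanol-to-buffer concentration ratio.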

[12] = Cytotoxicity against human PBMC assessed as cell viability at 10 uM after 48 hrs by MTT assay relative to control; assay type: cell-based; settings: read-out: Activity
[13] = tested on: U-87 MG; test: Potency index, ratio of mycophenolic acid IC50 to compound IC50 for cytotoxicity against human U87MG cells; assay type: functional, U-87MG ATCC

## COc1cc(/C=C/C(=O)c2cccc(OCC(=O)Nc3ccc4c(c3)COC4=O)c2)cc(OC)c1OC
[1]
  inhibition: 63.7%

## O=C(COc1cccc(C(=O)/C=C/c2ccccc2)c1)Nc1ccc2c(c1)COC2=O
[1]
  inhibition: 93.7%
[2]
  IC50: 430 nM
[3]
  IC50: 1100 nM
[4]
  IC50: 1750 nM
[5]
  IC50: 3970 nM
[6]
  viability at 48 h, 10 µM: 96.7%
[7]
  viability at 48 h, 100 µM: 67.6%
[8]
  Ratio IC50: 4
[9]
  Ratio IC50: 1.7
[10]
  solubility at 2 h: 1.55 µM (≈ 0.64 µg/mL)
[11]
  logD at 2 h: 2.79

## COc1cccc2c1C(=O)c1c(O)c3c(c(O)c1C2=O)C[C@@](O)(C(=O)CO)C[C@@H]3O[C@H]1C[C@H](N)[C@H](O)[C@H](C)O1 [DOXORUBICIN HYDROCHLORIDE]
[3]
  IC50: 540 nM
[4]
  IC50: 210 nM
[5]
  IC50: 110 nM
[6]
  viability at 48 h, 10 µM: 15.6%
[7]
  viability at 48 h, 100 µM: 6.73%

## COc1ccc(/C=C/C(=O)c2ccc(OCC(=O)Nc3ccc4c(c3)COC4=O)cc2)cc1OC
[1]
  inhibition: 65.5%

## COc1cccc(/C=C/C(=O)c2ccc(OCC(=O)Nc3ccc(OC)c(OC)c3)cc2)c1
[1]
  inhibition: 28.8%

## COc1cc(/C=C/C(=O)c2ccc(OCC(=O)NCc3ccc4c(c3)OCO4)cc2)cc(OC)c1OC
[1]
  inhibition: inactive

## COc1ccc(NC(=O)COc2ccc(C(=O)/C=C/c3ccccc3Cl)cc2)cc1OC
[1]
  inhibition: 25.7%

## O=C(COc1ccc(C(=O)/C=C/c2cccs2)cc1)Nc1ccc2c(c1)COC2=O
[1]
  inhibition: 76.3%
[2]
  IC50: 4540 nM

## O=C(COc1ccc(C(=O)/C=C/c2ccc(Cl)cc2)cc1)Nc1ccc2c(c1)COC2=O
[1]
  inhibition: 62.1%

## COc1ccc(/C=C/C(=O)c2ccc(OCC(=O)Nc3ccc4c(c3)COC4=O)cc2)cc1
[1]
  inhibition: 95.6%
[2]
  IC50: 660 nM
[3]
  IC50: 3030 nM
[4]
  IC50: 2130 nM
[5]
  IC50: 4900 nM
[6]
  viability at 48 h, 10 µM: 90.9%
[7]
  viability at 48 h, 100 µM: 63.7%
[12]
  viability at 48 h, 10 µM: 86%

## COc1ccc(NC(=O)COc2ccc(C(=O)/C=C/c3ccco3)cc2)cc1OC
[1]
  inhibition: 21.3%

## COc1ccc(NC(=O)COc2ccc(C(=O)/C=C/c3cc(OC)c(OC)c(OC)c3)cc2)cc1OC
[1]
  inhibition: 20.6%

## COc1ccc(/C=C/C(=O)c2cccc(OCC(=O)Nc3ccc4c(c3)COC4=O)c2)cc1OC
[1]
  inhibition: 57%

## CCOc1ccc(/C=C/C(=O)c2ccc(OCC(=O)NCc3ccc4c(c3)OCO4)cc2)cc1
[1]
  inhibition: inactive

## COc1cc(C(=O)/C=C/c2cc(OC)c(OC)c(OC)c2)ccc1OCC(=O)Nc1ccc2c(c1)COC2=O
[1]
  inhibition: 19.9%

## COc1c(C)c2c(c(O)c1C/C=C(\C)CCC(=O)O)C(=O)OC2 [MYCOPHENOLIC ACID]
[3]
  IC50: 4380 nM
[4]
  IC50: 2940 nM
[5]
  IC50: 10700 nM
[6]
  viability at 48 h, 10 µM: 65.2%
[7]
  viability at 48 h, 100 µM: 40.7%
[12]
  viability at 48 h, 10 µM: 63%

## O=C(COc1ccc(/C=C/C(=O)c2ccc(F)cc2)cc1)Nc1ccc2c(c1)COC2=O
[1]
  inhibition: 87.9%
[2]
  IC50: 570 nM
[3]
  IC50: 5420 nM
[4]
  IC50: 6880 nM
[5]
  IC50: 6050 nM
[6]
  viability at 48 h, 10 µM: 90.3%
[7]
  viability at 48 h, 100 µM: 80.2%

## COc1ccc(NC(=O)COc2ccc(C(=O)/C=C/c3c(F)cccc3F)cc2)cc1OC
[1]
  inhibition: 35.9%

## CCCOc1ccc(/C=C/C(=O)c2ccc(OCC(=O)Nc3ccc4c(c3)COC4=O)cc2)cc1
[1]
  inhibition: 60.1%

## COc1cccc(/C=C/C(=O)c2ccc(OCC(=O)Nc3ccc4c(c3)COC4=O)cc2)c1
[1]
  inhibition: 91.5%
[2]
  IC50: 360 nM
[3]
  IC50: 3420 nM
[4]
  IC50: 2550 nM
[5]
  IC50: 5750 nM
[6]
  viability at 48 h, 10 µM: 87.1%
[7]
  viability at 48 h, 100 µM: 62.6%

## O=C(COc1ccc(C(=O)/C=C/c2ccc(OCc3ccc(Cl)cc3)cc2)cc1)Nc1ccc2c(c1)COC2=O
[1]
  inhibition: 39.1%

## COc1cc(/C=C/C(=O)c2ccc(OCC(=O)Nc3ccc4c(c3)COC4=O)cc2)cc(OC)c1OC
[1]
  inhibition: 71.3%
[2]
  IC50: 7380 nM

## O=C(COc1ccc(C(=O)/C=C/c2ccc([N+](=O)[O-])cc2)cc1)Nc1ccc2c(c1)COC2=O
[1]
  inhibition: 63.2%

## CCOc1ccc(/C=C/C(=O)c2ccc(OCC(=O)Nc3ccc4c(c3)COC4=O)cc2)cc1
[1]
  inhibition: 65.5%

## O=C(COc1ccc(C(=O)/C=C/c2ccco2)cc1)Nc1ccc2c(c1)COC2=O
[1]
  inhibition: 57.3%

## CCOc1ccc(/C=C/C(=O)c2ccc(OCC(=O)Nc3ccc(OC)c(OC)c3)cc2)cc1
[1]
  inhibition: 63.5%

## O=C(COc1ccc(C(=O)/C=C/c2ccc(OCc3ccc(Cl)cc3Cl)cc2)cc1)Nc1ccc2c(c1)COC2=O
[1]
  inhibition: 36.7%

## CCCCOc1ccc(/C=C/C(=O)c2ccc(OCC(=O)Nc3ccc4c(c3)COC4=O)cc2)cc1
[1]
  inhibition: 57.7%

## O=C(COc1ccc(C(=O)/C=C/c2ccccc2Cl)cc1)Nc1ccc2c(c1)COC2=O
[1]
  inhibition: 59.5%

## COc1ccc(/C=C/C(=O)c2ccc(OCC(=O)Nc3ccc(OC)c(OC)c3)cc2)cc1
[1]
  inhibition: 33.6%

## O=C(COc1ccc(C(=O)/C=C/c2ccc(OCc3ccccc3)cc2)cc1)Nc1ccc2c(c1)COC2=O
[1]
  inhibition: 52.2%

## O=C(COc1ccc(C(=O)/C=C/c2ccccc2)cc1)Nc1ccc2c(c1)COC2=O
[1]
  inhibition: 79.1%
[2]
  IC50: 790 nM

## COc1ccc(/C=C/C(=O)c2cccc(OCC(=O)Nc3ccc(OC)c(OC)c3)c2)cc1OC
[1]
  inhibition: 23.3%

## O=C(COc1ccc(C(=O)/C=C/c2c(F)cccc2F)cc1)NCc1ccc2c(c1)OCO2
[1]
  inhibition: inactive

## COc1ccc(/C=C/C(=O)c2ccc(OCC(=O)NCc3ccc4c(c3)OCO4)cc2)cc1OC
[1]
  inhibition: inactive

## COc1ccc(/C=C/C(=O)c2ccc(OCC(=O)NCc3ccc4c(c3)OCO4)cc2)cc1
[1]
  inhibition: inactive

## O=C(COc1ccc(C(=O)/C=C/c2c(F)cccc2F)cc1)Nc1ccc2c(c1)COC2=O
[1]
  inhibition: 94.2%
[2]
  IC50: 360 nM
[3]
  IC50: 2410 nM
[4]
  IC50: 1900 nM
[5]
  IC50: 3670 nM
[6]
  viability at 48 h, 10 µM: 98.5%
[7]
  viability at 48 h, 100 µM: 70.2%
[13]
  Ratio IC50: 3
[12]
  viability at 48 h, 10 µM: 77%
[10]
  solubility at 2 h: 1.55 µM (≈ 0.696 µg/mL)
[11]
  logD at 2 h: 2.99

## COc1ccc(NC(=O)COc2ccc(C(=O)/C=C/c3ccc(Cl)cc3)cc2)cc1OC
[1]
  inhibition: 30.1%

## COc1ccc(NC(=O)COc2ccc(C(=O)/C=C/c3cccs3)cc2)cc1OC
[1]
  inhibition: 24.5%

Source: ChEMBL document CHEMBL4270650, “Discovery of novel human inosine 5'-monophosphate dehydrogenase 2 (hIMPDH2) inhibitors as potential anticancer agents” (Eur J Med Chem, 2018)
